ChEMBL document CHEMBL2413020 (Bioorg Med Chem, 2013)
pIC50: −log10 of the molar value. Activity calls are given as the source filed them. No cut-off for these calls is given here.

Columns and labels:
Rattus norvegicus [1] = test: Antiinflammatory activity in Wistar albino rat assessed as inhibition of carrageenan-induced paw edema at 50 mg/kg, po administered 30 mins prior to carrageenan challenge measured at 3 hrs by plethysmometric analysis relative to control; format: functional
Outline: (§1)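 Groups of six male Wistar albino rats (200–250 g), fasted 12 h before and during the test. Agents given orally at 50 mg/kg; vehicle controls received tween 80 (95:5). After 30 min, 0.1 mL of 1% w/v carrageenan in saline injected subplantar into the left hind paw. Paw volume by plethysmometer at 0 h (within 30 s) and at 1, 2, 3 and 4 h. % edema inhibition from (Vt−V0) vs control; mean SEM, ANOVA.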

Rattus norvegicus [2] = test: Antiinflammatory activity in Wistar albino rat assessed as inhibition of carrageenan-induced paw edema at 50 mg/kg, po administered 30 mins prior to carrageenan challenge measured at 2 hrs by plethysmometric analysis relative to control; format: functional; outline: as §1
Rattus norvegicus [3] = test: Antiinflammatory activity in Wistar albino rat assessed as inhibition of carrageenan-induced paw edema at 50 mg/kg, po administered 30 mins prior to carrageenan challenge measured at 1 hr by plethysmometric analysis relative to control; format: functional; outline: as §1
Rattus norvegicus [4] = test: Antiinflammatory activity in Wistar albino rat assessed as inhibition of carrageenan-induced paw edema at 50 mg/kg, po administered 30 mins prior to carrageenan challenge measured at 4 hrs by plethysmometric analysis relative to control; format: functional; outline: as §1
[5] = molecular target: T1, Prostaglandin G/H synthase 1 (Ovis aries) (UniProt P05979); test: Inhibition of ovine COX1 using arachidonic acid as substrate assessed as production of PGF2alpha at 30 uM preincubated for 10 mins followed by substrate addition measured after 2 mins by EIA in presence of stannous chloride relative to control
T1 sequence (whole entry): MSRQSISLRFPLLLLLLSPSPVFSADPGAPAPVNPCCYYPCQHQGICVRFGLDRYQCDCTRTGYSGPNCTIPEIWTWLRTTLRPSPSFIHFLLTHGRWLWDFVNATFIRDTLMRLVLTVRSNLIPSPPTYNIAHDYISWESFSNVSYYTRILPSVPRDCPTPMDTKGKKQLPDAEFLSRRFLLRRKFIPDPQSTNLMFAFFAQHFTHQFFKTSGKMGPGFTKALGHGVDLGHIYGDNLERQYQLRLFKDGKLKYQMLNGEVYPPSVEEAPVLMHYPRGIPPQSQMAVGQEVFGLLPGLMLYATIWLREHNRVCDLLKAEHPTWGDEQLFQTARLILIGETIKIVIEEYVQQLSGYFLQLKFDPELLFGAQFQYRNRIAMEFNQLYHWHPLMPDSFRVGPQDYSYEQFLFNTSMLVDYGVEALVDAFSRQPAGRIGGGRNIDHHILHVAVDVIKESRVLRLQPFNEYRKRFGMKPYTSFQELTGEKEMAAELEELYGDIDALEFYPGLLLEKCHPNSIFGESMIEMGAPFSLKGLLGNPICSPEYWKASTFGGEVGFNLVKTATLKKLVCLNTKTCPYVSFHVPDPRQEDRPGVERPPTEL

[6] = molecular target: T2, Prostaglandin G/H synthase 1 (Ovis aries, UniProt P05979); test: Inhibition of ovine COX1 using arachidonic acid as substrate assessed as production of PGF2alpha preincubated for 10 mins followed by substrate addition measured after 2 mins by EIA in presence of stannous chloride
T2 sequence (P05979 whole entry): T1 sequence (whole entry)
Outline: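 Kit-based EIA in 0.1 M Tris-HCl pH 8 with 2 mM phenol. Enzyme and compound preincubated 10 min at 37 °C; arachidonic acid started a 2 min reaction, stopped with 1 M HCl, then stannous chloride 5 min at room temperature. EIA plate incubated 18 h, Ellman's reagent, read at 410 nm.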

Rattus norvegicus [7] = test: Antiinflammatory activity in Wistar albino rat assessed as inhibition of carrageenan-induced paw edema at 50 mg/kg, ip administered 30 mins prior to carrageenan challenge measured at 3 hrs by plethysmometric analysis relative to control; format: functional; conditions: route intraperitoneal
Outline: (§2)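 Male Wistar albino rats (200–250 g), food withdrawn 12 h before and during the test, in groups of six. Reference drug given ip; controls received tween 80 (95:5). At 30 min, 0.1 mL of 1% w/v carrageenan in saline injected subplantar into the left hind paw. Plethysmometer paw volume read within 30 s, then at 1–4 h. % inhibition vs control (Vt−V0); mean SEM, ANOVA.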

Rattus norvegicus [8] = test: Antiinflammatory activity in Wistar albino rat assessed as inhibition of carrageenan-induced paw edema at 50 mg/kg, ip administered 30 mins prior to carrageenan challenge measured at 2 hrs by plethysmometric analysis relative to control; format: functional; conditions: route intraperitoneal; outline: as §2
Rattus norvegicus [9] = test: Antiinflammatory activity in Wistar albino rat assessed as inhibition of carrageenan-induced paw edema at 50 mg/kg, ip administered 30 mins prior to carrageenan challenge measured at 1 hr by plethysmometric analysis relative to control; format: functional; conditions: route intraperitoneal; outline: as §2
Rattus norvegicus [10] = test: Antiinflammatory activity in Wistar albino rat assessed as inhibition of carrageenan-induced paw edema at 50 mg/kg, ip administered 30 mins prior to carrageenan challenge measured at 4 hrs by plethysmometric analysis relative to control; format: functional; conditions: route intraperitoneal; outline: as §2

Row | SMILES | inhibition in vivo at 50 mg/kg (Rattus norvegicus [1]) [%] | inhibition in vivo at 50 mg/kg (Rattus norvegicus [2]) [%] | inhibition in vivo at 50 mg/kg (Rattus norvegicus [3]) [%] | inhibition in vivo at 50 mg/kg (Rattus norvegicus [4]) [%] | inhibition [5] | pIC50 [6] | inhibition in vivo at 50 mg/kg (Rattus norvegicus [7]) [%] | inhibition in vivo at 50 mg/kg (Rattus norvegicus [8]) [%] | inhibition in vivo at 50 mg/kg (Rattus norvegicus [9]) [%] | inhibition in vivo at 50 mg/kg (Rattus norvegicus [10]) [%]
1 | COc1ccc(-c2cc(C(F)(F)F)nn2-c2ccc(C#N)cc2)cc1 | 69.9 | 85.2 | 44.4 | 54.8 | – | – | – | – | – | –
2 | NC(=S)c1ccc(-n2nc(C(F)(F)F)cc2-c2cccs2)cc1 | 57.2 | 73.4 | 85.9 | 61.5 | 39.8% | – | – | – | – | –
3 | Cc1ccc(-c2cc(C(F)(F)F)nn2-c2ccc(C#N)cc2)cc1 | 82.7 | 87.2 | 65.7 | 80.2 | inactive | – | – | – | – | –
4 | NC(=S)c1ccc(-n2nc(C(F)(F)F)cc2-c2ccc3ccccc3c2)cc1 | 53.2 | 72.9 | 92.9 | 46 | – | – | – | – | – | –
5 | N#Cc1ccc(-n2nc(C(F)(F)F)cc2-c2ccc(Br)cc2)cc1 | 83.8 | 88.8 | 78.8 | 86.4 | 13.4% | < 4.52 | – | – | – | –
6 | N#Cc1ccc(-n2nc(C(F)(F)F)cc2-c2ccccc2)cc1 | 84.4 | 81.1 | 91.9 | 91 | 97% | 5.95 | – | – | – | –
7 | N#Cc1ccc(-n2nc(C(F)(F)F)cc2-c2ccc(Cl)cc2)cc1 | 67.6 | 76.5 | 26.3 | 65 | inactive | – | – | – | – | –
8 | NC(=S)c1ccc(-n2nc(C(F)(F)F)cc2-c2ccc(Br)cc2)cc1 | 72.8 | 84.9 | 54.5 | 60.3 | 86.1% | 5.63 | – | – | – | –
9 | NC(=S)c1ccc(-n2nc(C(F)(F)F)cc2-c2ccccc2)cc1 | 49.7 | 74.9 | 82.8 | 50 | 97.9% | 5.85 | – | – | – | –
10 | NC(=S)c1ccc(-n2nc(C(F)(F)F)cc2-c2ccc(F)cc2)cc1 | 71.7 | 85.4 | 74.8 | 82.8 | inactive | < 4.52 | – | – | – | –
11 | NC(=S)c1ccc(-n2nc(C(F)(F)F)cc2-c2ccco2)cc1 | 58.4 | 77.4 | 82.8 | 59.8 | 20.1% | < 4.52 | – | – | – | –
12 | N#Cc1ccc(-n2nc(C(F)(F)F)cc2-c2ccco2)cc1 | 67.6 | 79.1 | 79.8 | 61.6 | inactive | – | – | – | – | –
13 | N#Cc1ccc(-n2nc(C(F)(F)F)cc2-c2cccs2)cc1 | 57.8 | 71.4 | 81.8 | 55.9 | inactive | – | – | – | – | –
14 | N#Cc1ccc(-n2nc(C(F)(F)F)cc2-c2ccc3ccccc3c2)cc1 | 59.5 | 67.8 | 84.8 | 48 | 20.7% | – | – | – | – | –
15 | NC(=S)c1ccc(-n2nc(C(F)(F)F)cc2-c2ccc(Cl)cc2)cc1 | 63 | 77.4 | 89.9 | 61.5 | 86.9% | 5.95 | – | – | – | –
16 | Cc1ccc(-c2cc(C(F)(F)F)nn2-c2ccc(C(N)=S)cc2)cc1 | 60.1 | 79.4 | 73.7 | 51.7 | 44.3% | < 4.52 | – | – | – | –
17 | COc1ccc2c(c1)c(CC(=O)O)c(C)n2C(=O)c1ccc(Cl)cc1 [INDOMETHACIN] | – | – | – | – | – | – | 85 | 90.3 | 96 | 90.2
18 | N#Cc1ccc(-n2nc(C(F)(F)F)cc2-c2ccc(F)cc2)cc1 | 84.4 | 81.1 | 79.8 | 90.4 | inactive | – | – | – | – | –
19 | COc1ccc(-c2cc(C(F)(F)F)nn2-c2ccc(C(N)=S)cc2)cc1 | 65.9 | 77.9 | 78.8 | 52.9 | – | – | – | – | – | –
